DENV2 CPE rescue: DENV2-induced cell death inhibition; DENV2-infected cells, cytopathic effect rescue, plate reader; CPE inhibition, % at 9.99 µM; AID 651640; 350,000 compounds, 1.7% hits; in the data active = CPE inhibition above about 20%, passing the limit was not always enough; inconclusive = no clear call, values can overlap the other calls; tested in BHK-21 cells
CAL PDZ FP-1: blocks peptide binding to the human CAL PDZ domain. Q9HD26. purified CAL PDZ, TMR-peptide fluorescence polarization, 1 h. inhibition, % at 24.9 µM. 300,000 compounds, 0.92% hits;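 active = mean inhibition of at least 30% with at least half of replicates also reaching 30%; inconclusive = no clear call, values can overlap the other calls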
SIRT5 inh: blocks human SIRT5 desuccinylation of peptide | 330,000 compounds, 1.1% hits | Q9NXA8 | Purified SirT5, succinyl-peptide AMC, trypsin-coupled fluorescence | AID 652115 | inhibition, % at 15 µM; in the data active = inhibition above about 15%; inconclusive = no clear call, values can overlap the other calls
S100A4 inh HTS: blocks human S100A4 binding to myosin IIA peptide; AID 652163; inhibition, % at 10.7 µM; 360,000 compounds, 0.14% hits; S100A4/TAMRA-MyoIIA peptide fluorescence polarization;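 active = mean inhibition of at least 70% across replicates, with every replicate also reaching that level; inconclusive = mean inhibition reaches 70% but some replicates fall short; inactive = mean inhibition below 70%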
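Material: human S100A4 monomer with TAMRA-labelled myosin IIA peptide; buffer or medium: HEPES pH 7.2 with CaCl2, KCl, NaCl, DTT, Triton; compound dosing: one concentration per compound; schedule: 5 min incubation before reading; benchmarks: neutral control DMSO, positive control TFP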
ERAP1 HTS inh: blocks human ERAP1 aminopeptidase activity | 340,000 compounds, 0.15% hits | Q9NZ08 | inhibition, % at 10.7 µM | AID 652197 | recombinant ERAP1, Leu-AMC fluorescence, 60 min;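 active = mean replicate inhibition of at least 30%, or all replicates individually reaching that 30% level; inactive = mean below 30% and not every replicate reaching it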
CAL PDZ FP-2: inhibitors of human CAL PDZ peptide binding; inhibition, % at 20 µM; 330,000 compounds, 0.02% hits; AID 504414; purified CAL PDZ, TMR-peptide fluorescence polarization, 1 h; Q9HD26;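 active = highest replicate inhibition of at least 40%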
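System: purified tagged CAL PDZ domain construct (CerCALP). Schedule: 1 h incubation at room temperature before polarization reading. Medium: 25 mM sodium phosphate pH 7.4, 150 mM NaCl, TCEP, IgG, Thesit. Read-out: percent inhibition from loss of millipolarization. Measured by: FP readout, S and P plane fluorescence. Probe or stimulus: fluorescent TMR peptide probe.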
Hits are given with their value; - = inactive; ? = inconclusive; . = no result shown. Hits are enriched below; roughly 2.9% of the tested compounds scored in any of these assays.

SMILES	DENV2 CPE rescue	CAL PDZ FP-1	SIRT5 inh	S100A4 inh HTS	ERAP1 HTS inh	CAL PDZ FP-2
C[C@@H]1CN([C@@H](C)CO)C(=O)c2cc(C#CCc3ccccc3)cnc2O[C@@H]1CN(C)CC1CC1	-	.	-	121	-	.
CNc1nc(N)c([N+](=O)[O-])c(NCc2ccccc2)n1	76	.	-	-	-	-
COc1ccccc1-c1nnc2sc(-c3ccc(N(C)C)cc3)nn12	42.1	-	-	-	-	-
CCc1nc(SCC(=O)Nc2nc3c(s2)CCCC3)c2ccccc2n1	.	-	.	.	.	-
C[C@@H]1CN([C@@H](C)CO)C(=O)Cc2cc(NC(=O)Cc3ccccc3)ccc2O[C@H]1CN(C)C(=O)Nc1ccc(F)cc1	-	.	-	-	-	.
CC(C)C(=O)Nc1ccc2c(c1)C(=O)N(C)[C@@H]1CC[C@@H](CC(=O)NCc3ccccc3F)O[C@H]1CO2	-	.	.	.	.	.
CC(/C=N/N1CCN(c2ccccn2)CC1)=C\c1ccccc1	22.8	-	-	-	-	-
N#C[C@H]1[C@@H](c2ccc(C#CC3CCCCC3)cc2)[C@H](CO)N1C(=O)c1cccc(F)c1	-	.	-	-	-	.
CCc1ccc(-c2cc(C)no2)cc1S(=O)(=O)NCc1ccco1	-	-	-	-	-	-
C[C@@H]1CN([C@H](C)CO)C(=O)c2cc(N(C)C)ccc2O[C@@H](C)CCCCO[C@@H]1CN(C)C(=O)NC1CCCCC1	?	.	-	104	-	.
CCOc1ccccc1NC(=O)C1CCN(c2ccc(S(=O)(=O)N3CCCC3)cc2)CC1	-	.	17	-	-	-
C/C=C/c1ccc2c(c1)O[C@@H](CN(C)CC1CCCC1)[C@H](C)CN([C@@H](C)CO)S2(=O)=O	-	.	18	-	-	.
CN(Cc1nccn1C)C(=O)c1cc(COc2ccc3ncccc3c2)on1	-	42	-	-	-	-
COCCNC(=O)C[C@@H]1C[C@H]2c3cc(NC(=O)C4CCOCC4)ccc3O[C@H]2[C@H](CO)O1	24	.	-	-	-	.
C[C@@H]1CN([C@H](C)CO)C(=O)c2cc(C#Cc3ccccc3)cnc2O[C@@H]1CN(C)C(=O)c1ccccc1F	-	.	-	74.4	-	.
C[C@H](CO)N1C[C@H](C)[C@H](CN(C)C(=O)c2ccccn2)Oc2cc(C#Cc3ccccc3)ccc2S1(=O)=O	-	.	-	-	-	.
c1ccc(CN2CCCC3(CCCN(Cc4nc(COc5ccccc5)no4)C3)C2)cc1 (centres undefined)	.	51.9	.	.	.	-
O=C(C1CCCCC1)N1[C@@H](CO)[C@@H](c2ccccc2)C12CN(Cc1ccc(F)cc1)C2	-	.	-	.	.	.
CC(C)CC#Cc1cnc2c(c1)C(=O)N([C@H](C)CO)C[C@@H](C)[C@H](CN(C)S(C)(=O)=O)O2	-	.	-	95.3	-	.
C[C@@H]1CN([C@@H](C)CO)C(=O)c2cc(NS(=O)(=O)c3ccccc3)ccc2O[C@H]1CN(C)Cc1ccccc1	-	.	-	-	-	.
Cc1nnc(SCC(=O)Nc2cc(-c3cc(C)c(C)cc3C)nn2-c2ccccc2)s1	-	-	-	-	-	-
N#C[C@@H]1[C@H](c2ccc(-c3ccccc3F)cc2)[C@@H](CO)N1C(=O)C1CC1	37	.	-	-	-	.
CC1=CC(C)(C)Nc2ccc(OC(=O)CN3C(=O)c4ccccc4C3=O)cc21	-	-	.	-	-	-
CC(=O)Nc1ccc(NC(=O)COC(=O)[C@@H]2CCCN2C(=O)c2cccs2)cc1	-	-	-	-	-	-

High-throughput results as filed in PubChem BioAssay.
